Results as given in ChEMBL document CHEMBL1154778, “Synthesis and biological evaluation of C-5 methyl substituted 4-arylthio and 4-aryloxy-3-Iodopyridin-2(1H)-one type anti-HIV agents” (J Med Chem, 2009).

Legend:
[1] = tested on: Human immunodeficiency virus 1; assay: Antiviral activity against HIV1 HXB2 harboring 100I mutant reverse transcriptase infected in human MT4 cells after 5 days by MTT assay; assay type: functional, organism-based; conditions: Human immunodeficiency virus 1, HXB2, MT4, 120 h
Outline: (§1)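 Mutant viruses were made by recombining the mutant PR-RT sequence into a PR-RT-deleted HIV-1 HXB2 proviral clone. MT4 cells were grown in RPMI 1640 with 10% FCS and antibiotics. Virus at 200 CCID50/well and 30000 cells/well were incubated with varied compound concentrations for 5 days at 37 °C, 5% CO2. MTT viability gave IC50, the concentration giving 50% infection versus the drug-free control.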

[2] = tested on: Human immunodeficiency virus 1; assay: Antiviral activity against HIV1 HXB2 harboring K103N mutant reverse transcriptase infected in human MT4 cells after 5 days by MTT assay; assay type: functional, organism-based; conditions: Human immunodeficiency virus 1, HXB2, MT4, 120 h; outline: as §1
[3] = tested on: Human immunodeficiency virus 1; assay: Antiviral activity against HIV-1 LAI harboring wild type reverse transcriptase infected in human MT4 cells after 5 days by MTT assay; assay type: functional, organism-based; conditions: Human immunodeficiency virus 1, LAI, MT4, 120 h
Outline: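 MT4 cells were kept in RPMI 1640 with 10% fetal calf serum and antibiotics at 37 °C, 5% CO2. A range of compound concentrations was incubated with HIV-1 LAI at 200 CCID50/well and 30000 MT4 cells/well for 5 days at 37 °C. Cell viability was read by MTT, and IC50 was the concentration giving 50% infection versus the drug-free control.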

[4] = tested on: Human immunodeficiency virus 1; assay: Antiviral activity against HIV1 HXB2 harboring Y181C mutant reverse transcriptase infected in human MT4 cells after 5 days by MTT assay; assay type: functional, organism-based; conditions: Human immunodeficiency virus 1, HXB2, MT4, 120 h; outline: as §1
[5] = tested on: Human immunodeficiency virus 1; assay: Antiviral activity against HIV1 HXB2 harboring 101E mutant reverse transcriptase infected in human MT4 cells after 5 days by MTT assay; assay type: functional, organism-based; conditions: Human immunodeficiency virus 1, HXB2, MT4, 120 h; outline: as §1
[6] = Selectivity index, ratio of CC50 for human MT4 cells to IC50 for HIV-1 LAI harboring wild type reverse transcriptase infected in human MT4 cells; assay type: functional
Outline: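 Cytotoxicity was measured in mock-infected MT4 cultures (30000 cells/well) given the same compound concentration range, run in parallel with the infected cultures for 5 days at 37 °C, 5% CO2, with MTT viability. CC50 was the concentration reducing viability by 50% versus the drug-free control. SI was CC50 divided by IC50 against HIV-1 LAI.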

[7] = tested on: Human immunodeficiency virus 1; assay: Antiviral activity against HIV1 HXB2 harboring 106A mutant reverse transcriptase infected in human MT4 cells after 5 days by MTT assay; assay type: functional, organism-based; conditions: Human immunodeficiency virus 1, HXB2, MT4, 120 h; outline: as §1
[8] = tested on: Human immunodeficiency virus 1; assay: Antiviral activity against HIV1 HXB2 harboring Y188L mutant reverse transcriptase infected in human MT4 cells after 5 days by MTT assay; assay type: functional, organism-based; conditions: Human immunodeficiency virus 1, HXB2, MT4, 120 h; outline: as §1
[9] = tested on: Human immunodeficiency virus 1; assay: Antiviral activity against HIV1 HXB2 harboring 190A mutant reverse transcriptase infected in human MT4 cells after 5 days by MTT assay; assay type: functional, organism-based; conditions: Human immunodeficiency virus 1, HXB2, MT4, 120 h; outline: as §1
[10] = tested on: Human immunodeficiency virus 1; assay: Antiviral activity against HIV1 HXB2 harboring K103N and Y181C mutant reverse transcriptase infected in human MT4 cells after 5 days by MTT assay; assay type: functional, organism-based; conditions: Human immunodeficiency virus 1, HXB2, MT4, 120 h; outline: as §1
[11] = tested on: Human immunodeficiency virus 1; assay: Antiviral activity against HIV1 HXB2 harboring 227L and 106A mutant reverse transcriptase infected in human MT4 cells after 5 days by MTT assay; assay type: functional, organism-based; conditions: Human immunodeficiency virus 1, HXB2, MT4, 120 h; outline: as §1
[12] = tested on: Human immunodeficiency virus 1; assay: Antiviral activity against HIV1 HXB2 harboring 179E mutant reverse transcriptase infected in human MT4 cells after 5 days by MTT assay; assay type: functional, organism-based; conditions: Human immunodeficiency virus 1, HXB2, MT4, 120 h; outline: as §1
[13] = tested on: Human immunodeficiency virus 1; assay: Antiviral activity against HIV1 HXB2 harboring 190S mutant reverse transcriptase infected in human MT4 cells after 5 days by MTT assay; assay type: functional, organism-based; conditions: Human immunodeficiency virus 1, HXB2, MT4, 120 h; outline: as §1
[14] = tested on: Human immunodeficiency virus 1; assay: Antiviral activity against HIV1 HXB2 harboring 101E and K103N mutant reverse transcriptase infected in human MT4 cells after 5 days by MTT assay; assay type: functional, organism-based; conditions: Human immunodeficiency virus 1, HXB2, MT4, 120 h; outline: as §1
[15] = tested on: Human immunodeficiency virus 1; assay: Antiviral activity against HIV1 HXB2 harboring 100I and K103N mutant reverse transcriptase infected in human MT4 cells after 5 days by MTT assay; assay type: functional, organism-based; conditions: Human immunodeficiency virus 1, HXB2, MT4, 120 h; outline: as §1
[16] = tested on: Human immunodeficiency virus 1; assay: Antiviral activity against HIV1 HXB2 harboring 227C mutant reverse transcriptase infected in human MT4 cells after 5 days by MTT assay; assay type: functional, organism-based; conditions: Human immunodeficiency virus 1, HXB2, MT4, 120 h; outline: as §1
[17] = tested on: Human immunodeficiency virus 1; assay: Antiviral activity against HIV1 HXB2 harboring 138K mutant reverse transcriptase infected in human MT4 cells after 5 days by MTT assay; assay type: functional, organism-based; conditions: Human immunodeficiency virus 1, HXB2, MT4, 120 h; outline: as §1

Compound	IC50 [1]	IC50 [2]	IC50 [3]	IC50 [4]	IC50 [5]	Ratio CC50/IC50 [6]	IC50 [7]	IC50 [8]	IC50 [9]	IC50 [10]	IC50 [11]	IC50 [12]	IC50 [13]	IC50 [14]	IC50 [15]	IC50 [16]	IC50 [17]	EC50 [11]
CCc1c(C)[nH]c(=O)c(N(C)C)c1Cc1cc(C)cc(C)c1	50.1 nM	31.6 nM	7.94 nM	100 nM	15.8 nM	12589	39.8 nM	251 nM	63.1 nM	794 nM	–	–	–	–	–	–	–	–
Cc1cc(C)cc(Oc2c(CSCc3nccs3)c(C)[nH]c(=O)c2I)c1	–	25.1 nM	7.94 nM	39.8 nM	–	>12589	–	2000 nM	–	–	–	–	–	–	–	–	–	–
Cc1cc(C)cc(Oc2c(COCc3ccc(F)cc3)c(C)[nH]c(=O)c2I)c1	–	7.94 nM	7.94 nM	25.1 nM	–	>12589	–	79.4 nM	–	–	–	–	–	–	–	–	–	–
Cc1cc(C)cc(Oc2c(CSCC(C)C)c(C)[nH]c(=O)c2I)c1	–	25.1 nM	7.94 nM	50.1 nM	–	>12589	–	794 nM	–	–	–	–	–	–	–	–	–	–
CCS(=O)(=O)Cc1c(C)[nH]c(=O)c(I)c1Oc1cc(C)cc(C)c1	–	39.8 nM	7.94 nM	158 nM	–	>12589	–	794 nM	–	–	–	–	–	–	–	–	–	–
Cc1cc(C)cc(Oc2c(COCc3ccccc3)c(C)[nH]c(=O)c2I)c1	–	31.6 nM	7.94 nM	31.6 nM	–	>12589	–	125 nM	–	–	–	–	–	–	–	–	–	–
Cc1cc(C)cc(Oc2c(CSCc3ccco3)c(C)[nH]c(=O)c2I)c1	6.31 nM	1 nM	1.25 nM	5 nM	6.31 nM	>79433	1.58 nM	31.6 nM	3.16 nM	5.01 nM	125 nM	1 nM	1.25 nM	3.98 nM	31.6 nM	39.8 nM	1.25 nM	–
Cc1cc(C)cc(Oc2c(COCC3CCCO3)c(C)[nH]c(=O)c2I)c1 (centres undefined)	–	31.6 nM	7.94 nM	39.8 nM	–	>12589	–	501 nM	–	–	–	–	–	–	–	–	–	–
Cc1cc(C)cc(Oc2c(CSC3CCCC3)c(C)[nH]c(=O)c2I)c1	–	31.6 nM	10 nM	100 nM	–	>10000	–	630 nM	–	–	–	–	–	–	–	–	–	–
Cc1cc(C)cc(Oc2c(CSCc3csc(C)n3)c(C)[nH]c(=O)c2I)c1	3.16 nM	1 nM	1 nM	6.3 nM	–	>100000	–	7.9 nM	–	–	–	–	–	–	158 nM	39.8 nM	–	158 nM
COCCSCc1c(C)[nH]c(=O)c(I)c1Oc1cc(C)cc(C)c1	10 nM	1.58 nM	1.99 nM	7.94 nM	–	>50119	–	31.6 nM	–	–	199 nM	–	–	–	–	199 nM	–	–
Cc1cc(C)cc(Oc2c(Cn3ccc(N)n3)c(C)[nH]c(=O)c2I)c1	–	39.8 nM	7.9 nM	39.8 nM	–	>12589	–	125 nM	–	–	–	–	–	–	–	–	–	–
Cc1cc(C)cc(Oc2c(Cn3ccnc3)c(C)[nH]c(=O)c2I)c1	6.31 nM	2.51 nM	1.99 nM	10 nM	9.2 nM	>50118	3.7 nM	31.6 nM	8 nM	71.2 nM	–	5.1 nM	2.2 nM	28.6 nM	23.7 nM	–	11.2 nM	–
Cc1cc(C)cc(Sc2c(CSCc3cccs3)c(C)[nH]c(=O)c2I)c1	–	10 nM	10 nM	39.8 nM	–	>10000	–	794 nM	–	–	–	–	–	–	–	–	–	–
Cc1cc(C)cc(Sc2c(Cn3cnc(-c4ccccc4)n3)c(C)[nH]c(=O)c2I)c1	–	7.94 nM	6.3 nM	10 nM	–	>15849	–	39.8 nM	–	–	–	–	–	–	–	–	–	–
